Reference: article PMC8463269 (Acta Pharmaceutica Sinica. B, 2021)
Read-outs that look alike come from different tables or passages of the source. Where a SMILES comes first, the peptide text is derived from it. Bridges are numbered along the chain shown (N, C = ends). [ ]: non-standard residue; d: D form. S5 = C=CCCC[C@](C)(N)C(=O)O

What was measured:
[1] = Circular dichroism spectroscopy, α-helicity; format: physicochemical; settings: CD, 0.3 mg/mL in 1×PBS pH 7.4, 25 °C, 190–260 nm, average of three readings
Procedure, shortened: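 Spectra were taken in a 1.0 mm path quartz cell with 1 nm bandwidth, 50 nm/min scan speed and 1 s response time. Peptide was also run in PBS with 50% trifluoroethanol. Spectra were converted to mean residue ellipticity (deg·cm²/dmol) versus wavelength.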

KRAS^G12C protein = KRAS^G12C protein (Homo sapiens, UniProt P01116, G12C); assay: Bio-Layer Interferometry; format: binding
Procedure, shortened: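 The biotinylated protein was captured on SSA sensors in an Octet RED 96. Test peptides were run at various concentrations, and KD was calculated from the binding kinetics.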

[2] = Plasma stability in rat plasma; format: in vitro ADME, Sprague–Dawley rats; settings: 1300 μg/mL, 0 min, HPLC
Procedure, shortened: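 Heparinised blood was drawn from the femoral artery of Sprague–Dawley rats and centrifuged at 4 °C, 4000 r/min for 10 min to give plasma. Plasma spiked with test peptide was incubated at 37 °C. Aliquots were precipitated in 3 volumes of methanol–acetonitrile (50:50), vortexed and centrifuged, and the supernatant was analysed by C18 RP-HPLC with a 0.1% TFA water/acetonitrile gradient.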

H358 cells [3] = assay: Cell viability, CCK8 assay; format: cell-based; settings: read-out: IC50, H358 cell viability, n = 3
Procedure, shortened: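 H358 cells in RPMI-1640 with 10% FBS were plated overnight, then incubated with diluted series of test peptide for 24 h, or 36, 48 and 72 h. CCK8 reagent was added for 1 h at 37 °C and absorbance read at 450 nm. Mean ± SD of three independent experiments.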

[4] = test system: cyclin-dependent kinase 1 (CDK1); assay: Western blot, CDK1 expression in H358 cells; format: cell-based; settings: H358 cells, 0, 5, 10, 20 μmol/L, 24 h
Procedure, shortened: (§1)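 H358 cells treated with test peptide for 24 h were lysed on ice for 1 h in buffer with phosphatase inhibitor cocktail and PMSF. Proteins were separated by SDS-PAGE and transferred to PVDF. Membranes were incubated with primary antibody at 4 °C overnight, then HRP goat anti-rabbit IgG for 100 min, and imaged by chemiluminescence. GAPDH was probed alongside.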

cyclin B1 = assay: Western blot, cyclin B1 expression in H358 cells; format: cell-based; settings: H358 cells, 0, 5, 10, 20 μmol/L, 24 h
Procedure, shortened: as §1

BCL-2 = assay: Western blot, BCL-2 expression in H358 cells; format: cell-based; settings: H358 cells, 0, 5, 10, 20 μmol/L, 24 h
Procedure, shortened: as §1

trypsin = assay: Enzymatic degradation by trypsin; format: in vitro ADME; settings: 150 μg/mL peptide, 3 μg/mL trypsin, NH4HCO3 buffer, 37 °C, HPLC, n = 3
Procedure, shortened: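 Test peptide was digested with trypsin or chymotrypsin (peptide:enzyme weight ratio 50:1) in NH4HCO3 buffer at 37 °C. Samples were taken at 0, 30 min and 1, 2, 6, 12 and 24 h and quenched with 1% (v/v) formic acid. Analysis was by C18 RP-HPLC with a 0.1% TFA water/acetonitrile gradient (20→90% B over 30 min, 1 mL/min).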

H358 cells [5] = assay: Cell cycle analysis by flow cytometry; format: cell-based; settings: 24-h treatment, highest concentration of the series, control 16.76%
caspase 3 = assay: Western blot, caspase 3 expression in H358 cells; format: cell-based; settings: H358 cells, 0, 5, 10, 20 μmol/L, 24 h
Procedure, shortened: as §1

H358 cells [6] = assay: Annexin V-FITC apoptosis assay by flow cytometry; format: cell-based; settings: 24 h, control 36.42%
BAX = assay: Western blot, BAX expression in H358 cells; format: cell-based; settings: H358 cells, 0, 5, 10, 20 μmol/L, 24 h
Procedure, shortened: as §1

circular dichroism = settings: PBS; pH 7.4; 25 °C; 0.3 mg/mL
[7] = molecular target: hexahistidine-tagged recombinant human KRAS^G12C (human) (UniProt P01116); assay: BLI

Compound: CC[C@H](C)[C@H](NC(=O)CNC(=O)[C@H](Cc1ccccc1)NC(=O)[C@H](Cc1ccccc1)NC(=O)[C@H](CCCNC(=N)N)NC(=O)[C@H](CCCNC(=N)N)NC(C)=O)C(=O)N[C@@]1(C)CCCC=CCCC[C@@](C)(C(=O)N[C@@H](CC(C)C)C(=O)N[C@@H](CCCCN)C(=O)N[C@H](C(=O)N[C@@H](CCC(=O)O)C(=O)N[C@@H](CCC(=O)O)C(=O)NCC(=O)N[C@@H](CC(N)=O)C(N)=O)[C@@H](C)O)NC(=O)[C@H](CC(N)=O)NC(=O)[C@H]([C@@H](C)O)NC(=O)[C@H](CC(C)C)NC1=O [Peptide 1, reference compound]
- α-helicity in PBS [1]: 16.20%
- Kd (KRAS^G12C protein): 58.3 µM
- kon (KRAS^G12C protein): 14800 M⁻¹ s⁻¹
- plasma stability, characteristic peak in the chromatogram [2]: No characteristic peaks were observed
- IC50 (H358 cells [3]; CCK8, 24-h incubation): 21.2 µM

Compound: CC[C@H](C)[C@H](NC(=O)CNC(=O)[C@H](Cc1ccccc1)NC(=O)[C@H](Cc1ccccc1)NC(C)=O)C(=O)N[C@@]1(C)CCCC=CCCC[C@@](C)(C(=O)N[C@@H](CC(C)C)C(=O)N[C@@H](CCCCN)C(=O)N[C@H](C(=O)N[C@@H](CCC(=O)O)C(N)=O)[C@@H](C)O)NC(=O)[C@H](CC(N)=O)NC(=O)[C@H]([C@@H](C)O)NC(=O)[C@H](CC(C)C)NC1=O [Peptide 2] (Ac-FFGI[S5]LTN[S5]LKTE-NH2; staple 5-9)
- Kd (KRAS^G12C protein): 21.7 µM
- kon (KRAS^G12C protein): 43600 M⁻¹ s⁻¹

Compound: CC[C@H](C)[C@H](NC(=O)CNC(=O)[C@H](Cc1ccccc1)NC(C)=O)C(=O)N[C@@]1(C)CCCC=CCCC[C@@](C)(C(=O)N[C@@H](CC(C)C)C(=O)N[C@@H](CCCCN)C(=O)N[C@H](C(N)=O)[C@@H](C)O)NC(=O)[C@H](CC(N)=O)NC(=O)[C@H]([C@@H](C)O)NC(=O)[C@H](CC(C)C)NC1=O [Peptide 3] (Ac-FGI[S5]LTN[S5]LKT-NH2; staple 4-8)
- α-helicity in PBS [1]: 18.93%
- CDK1 expression [4]: significantly downregulated
- cyclin B1 expression (cyclin B1): significantly downregulated
- anti-apoptotic BCL-2 protein expression (BCL-2): obviously inhibited
- percentage of trypsin hydrolysate (g) of the peptide (trypsin; 12 h): 78%
- percentage of trypsin hydrolysate (g) of the peptide (trypsin; 24 h): 34%
- kon (KRAS^G12C protein): 4600 M⁻¹ s⁻¹
- percentage of cells in the G2/M (H358 cells [5]): 49.79%
- caspase 3 expression (caspase 3): increased
- proportion of apoptotic cells (Q2 + Q3) (H358 cells [6]; 2.5 μmol/L): 56.63%
- proportion of apoptotic cells (Q2 + Q3) (H358 cells [6]; 10 μmol/L): 61.40%
- proportion of apoptotic cells (Q2 + Q3) (H358 cells [6]; 20 μmol/L): 70.70%
- pro-apoptotic BAX protein expression (BAX): insignificant effect
- IC50 (H358 cells [3]; CCK8, 24-h incubation): 15.7 µM
- IC50 (H358 cells [3]; CCK8, 36-h incubation): 7.55 µM
- IC50 (H358 cells [3]; CCK8, 48-h incubation): 5.75 µM
- IC50 (H358 cells [3]; CCK8, 72-h incubation): 6.68 µM
- helicity (circular dichroism): 18.9%

Compound: CC[C@H](C)[C@H](NC(=O)CNC(C)=O)C(=O)N[C@@]1(C)CCCC=CCCC[C@@](C)(C(=O)N[C@@H](CC(C)C)C(=O)N[C@@H](CCCCN)C(N)=O)NC(=O)[C@H](CC(N)=O)NC(=O)[C@H]([C@@H](C)O)NC(=O)[C@H](CC(C)C)NC1=O [Peptide 4] (Ac-GI[S5]LTN[S5]LK-NH2; staple 3-7)
- Kd (KRAS^G12C protein): 25 µM
- kon (KRAS^G12C protein): 97.6 M⁻¹ s⁻¹

Compound: CC[C@H](C)[C@H](NC(C)=O)C(=O)N[C@@]1(C)CCCC=CCCC[C@@](C)(C(=O)N[C@@H](CC(C)C)C(N)=O)NC(=O)[C@H](CC(N)=O)NC(=O)[C@H]([C@@H](C)O)NC(=O)[C@H](CC(C)C)NC1=O [Peptide 5] (Ac-I[S5]LTN[S5]L-NH2; staple 2-6)
- kon (KRAS^G12C protein): 3.12 M⁻¹ s⁻¹
- Kd (KRAS^G12C protein; BLI, dissociation rate constant): 1.06 s⁻¹

Compound: CC(=O)N[C@@]1(C)CCCC=CCCC[C@@](C)(C(N)=O)NC(=O)[C@H](CC(N)=O)NC(=O)[C@H]([C@@H](C)O)NC(=O)[C@H](CC(C)C)NC1=O [Peptide 6] (Ac-[S5]LTN[S5]-NH2; staple 1-5)
- kon (KRAS^G12C protein): 3.22 M⁻¹ s⁻¹

Compound: CC[C@H](C)[C@H](NC(C)=O)C(=O)N[C@@]1(C)CCCC=CCCC[C@@](C)(C(=O)N[C@@H](CC(C)C)C(=O)N[C@@H](CCCCN)C(=O)N[C@H](C(N)=O)[C@@H](C)O)NC(=O)[C@H](CC(N)=O)NC(=O)[C@H]([C@@H](C)O)NC(=O)[C@H](CC(C)C)NC1=O [Peptide 7] (Ac-I[S5]LTN[S5]LKT-NH2; staple 2-6)
- α-helicity in PBS [1]: 17.90%
- Kd (KRAS^G12C protein): 87.2 µM
- kon (KRAS^G12C protein): 64.7 M⁻¹ s⁻¹

Compound: CC(=O)N[C@@]1(C)CCCC=CCCC[C@@](C)(C(=O)N[C@@H](CC(C)C)C(=O)N[C@@H](CCCCN)C(=O)N[C@H](C(N)=O)[C@@H](C)O)NC(=O)[C@H](CC(N)=O)NC(=O)[C@H]([C@@H](C)O)NC(=O)[C@H](CC(C)C)NC1=O [Peptide 8] (Ac-[S5]LTN[S5]LKT-NH2; staple 1-5)
- Kd (KRAS^G12C protein): 29.1 µM
- kon (KRAS^G12C protein): 1750 M⁻¹ s⁻¹

Compound: CC[C@H](C)[C@H](NC(=O)CNC(=O)[C@H](Cc1ccccc1)NC(C)=O)C(=O)N[C@@]1(C)CCCC=CCCC[C@@](C)(C(=O)N[C@@H](CC(C)C)C(N)=O)NC(=O)[C@H](CC(N)=O)NC(=O)[C@H]([C@@H](C)O)NC(=O)[C@H](CC(C)C)NC1=O [Peptide 9] (Ac-FGI[S5]LTN[S5]L-NH2; staple 4-8)
- Kd (KRAS^G12C protein): 64.9 µM
- kon (KRAS^G12C protein): 1630 M⁻¹ s⁻¹

Compound: CC[C@H](C)[C@H](NC(=O)CNC(=O)[C@H](Cc1ccccc1)NC(C)=O)C(=O)N[C@@]1(C)CCCC=CCCC[C@@](C)(C(N)=O)NC(=O)[C@H](CC(N)=O)NC(=O)[C@H]([C@@H](C)O)NC(=O)[C@H](CC(C)C)NC1=O [Peptide 10] (Ac-FGI[S5]LTN[S5]-NH2; staple 4-8)
- Kd (KRAS^G12C protein): 131 µM
- kon (KRAS^G12C protein): 294 M⁻¹ s⁻¹

Compound: SAH-SOS1A (peptide 1)
- koff [7]: 0.862 s⁻¹
